Assay results published in ChEMBL document CHEMBL1131049, “Antiviral activities of methylated nordihydroguaiaretic acids. 2. Targeting herpes simplex virus replication by the mutation insensitive transcription inhibitor tetra-O-methyl-NDGA” (J Med Chem, 1998).
“And” between values parts separate entries of the source, which are not always exact repeats. Equal entries are not always repeated.

Assays:
Vero [1] = experiment: Comparative Potency (IC50s) at HSV-1 passage 3 in vero cells; format: functional, cell-based; details: Chlorocebus sabaeus
Procedure, shortened: (§1)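 Vero cells infected with 100 TCID50 of HSV-1 (Sm44) or HSV-2 (Sav); compound in DMSO diluted in medium and added 2 h post-infection, triplicates per concentration. Passaging: virus recovered from cultures at the IC50 infected fresh Vero cells, and the IC50 was redetermined each passage.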

Vero [2] = experiment: Comparative Potency (IC50s) at HSV-1 passage 4 in vero cells; format: functional, cell-based; details: Chlorocebus sabaeus; procedure, shortened: as §1
Vero [3] = experiment: Comparative Potency (IC50s) at HSV-1 passage 5 in vero cells; format: functional, cell-based; details: Chlorocebus sabaeus; procedure, shortened: as §1
Vero [4] = experiment: Comparative Potency (IC50s) at HSV-1 passage 6 in vero cells; format: functional, cell-based; details: Chlorocebus sabaeus; procedure, shortened: as §1
Vero [5] = experiment: Comparative Potency (IC50s) at HSV-1 passage 2 in vero cells; format: functional, cell-based; details: Chlorocebus sabaeus; procedure, shortened: as §1
Vero [6] = experiment: Comparative Potency (IC50s) at HSV-1 passage 7 in vero cells; format: functional, cell-based; details: Chlorocebus sabaeus; procedure, shortened: as §1
Vero [7] = experiment: Comparative Potency (IC50s) at HSV-1 passage 8 in vero cells; format: functional, cell-based; details: Chlorocebus sabaeus; procedure, shortened: as §1
Vero [8] = experiment: Comparative Potency (IC50s) at HSV-1 passage 9 in vero cells; format: functional, cell-based; details: Chlorocebus sabaeus; procedure, shortened: as §1
Vero [9] = experiment: Comparative Potency (IC50s) at HSV-2 passage 1 in vero cells; format: functional, cell-based; details: Chlorocebus sabaeus; procedure, shortened: as §1
Vero [10] = experiment: Comparative Potency (IC50s) at HSV-2 passage 2 in vero cells; format: functional, cell-based; details: Chlorocebus sabaeus; procedure, shortened: as §1
Vero [11] = experiment: Comparative Potency (IC50s) at HSV-2 passage 3 in vero cells; format: functional, cell-based; details: Chlorocebus sabaeus; procedure, shortened: as §1
Vero [12] = experiment: Comparative Potency (IC50s) at HSV-2 passage 4 in vero cells; format: functional, cell-based; details: Chlorocebus sabaeus; procedure, shortened: as §1
[13] = Ralative safety was expressed as Selective index (TC50/IC50) at HSV-1 passage 6 in vero cells; format: functional
Procedure, shortened: (§2)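 SI = TC50/IC50 per passage. IC50 comes from serial passage of HSV-1 Sm44 or HSV-2 Sav in Vero cells (100 TCID50, drug added 2 h p.i., CPE read-out, triplicates). TC50 comes from uninfected Vero cells by a tetrazolium viability assay, run three times in triplicate and averaged.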

[14] = Ralative safety was expressed as Selective index (TC50/IC50) at HSV-1 passage 1 in vero cells; format: functional; procedure, shortened: as §2
[15] = Ralative safety was expressed as Selective index (TC50/IC50) at HSV-1 passage 2 in vero cells; format: functional; procedure, shortened: as §2
[16] = Ralative safety was expressed as Selective index (TC50/IC50) at HSV-1 passage 3 in vero cells; format: functional; procedure, shortened: as §2
[17] = Ralative safety was expressed as Selective index (TC50/IC50) at HSV-1 passage 4 in vero cells; format: functional; procedure, shortened: as §2
[18] = Ralative safety was expressed as Selective index (TC50/IC50) at HSV-1 passage 5 in vero cells; format: functional; procedure, shortened: as §2
[19] = Ralative safety was expressed as Selective index (TC50/IC50) at HSV-1 passage 7 in vero cells; format: functional; procedure, shortened: as §2
[20] = Ralative safety was expressed as Selective index (TC50/IC50) at HSV-1 passage 8 in vero cells; format: functional; procedure, shortened: as §2
[21] = Ralative safety was expressed as Selective index (TC50/IC50) at HSV-1 passage 9 in vero cells; format: functional; procedure, shortened: as §2
[22] = Ralative safety was expressed as Selective index (TC50/IC50) at HSV-2 passage 2 in vero cells; format: functional; procedure, shortened: as §2
[23] = Ralative safety was expressed as Selective index (TC50/IC50) at HSV-2 passage 3 in vero cells; format: functional; procedure, shortened: as §2
[24] = Ralative safety was expressed as Selective index (TC50/IC50) at HSV-2 passage 4 in vero cells; format: functional; procedure, shortened: as §2
[25] = Ralative safety was expressed as Selective index (TC50/IC50) at HSV-2 passage 1 in vero cells; format: functional; procedure, shortened: as §2
[26] = Ralative safety was expressed as Selective index (TC50/IC50) at HSV-1 passage 10 in vero cells; format: functional; procedure, shortened: as §2
Mus musculus [27] = experiment: Percent Change in body weight of 5 mice when intraperitoneally administered daily once for 7 days at dose 50 mg/kg; format: functional; details: route intraperitoneal
Mus musculus [28] = experiment: Percent Change in body weight of 5 mice when intraperitoneally administered daily once for 1 day at dose 300 mg/kg; format: functional; details: route intraperitoneal
[29] = Mortality in 5 mice when intraperitoneally administered daily twice for 5 days at dose 50 mg/kg; format: ADME, organism-based; design: dose 50 mg/kg, route intraperitoneal; details: mouse, in vivo, ip, 120 h
[30] = Mortality in 5 mice when intraperitoneally administered daily once for 7 days at dose 100 mg/kg; format: ADME, organism-based; design: dose 100 mg/kg, route intraperitoneal; details: mouse, in vivo, ip, 168 h
[31] = Mortality in 5 mice when intraperitoneally administered daily once for 7 days at dose 25 mg/kg; format: ADME, organism-based; design: dose 25 mg/kg, route intraperitoneal; details: mouse, in vivo, ip, 168 h
[32] = Mortality in 5 mice when intraperitoneally administered daily once for 7 days at dose 50 mg/kg; format: ADME, organism-based; design: dose 50 mg/kg, route intraperitoneal; details: mouse, in vivo, ip, 168 h
[33] = Relative safety was expressed as Selective index (TC50/IC50) at HSV-1 passage 4 in vero cells; format: functional; procedure, shortened: as §2
[34] = Relative safety was expressed as Selective index (TC50/IC50) at HSV-1 passage 6 in vero cells; format: functional; procedure, shortened: as §2
[35] = Relative safety was expressed as Selective index (TC50/IC50) at HSV-1 passage 7 in vero cells; format: functional; procedure, shortened: as §2
[36] = Relative safety was expressed as Selective index (TC50/IC50) at HSV-1 passage 8 in vero cells; format: functional; procedure, shortened: as §2
[37] = Relative safety was expressed as Selective index (TC50/IC50) at HSV-1 passage 9 in vero cells; format: functional; procedure, shortened: as §2
[38] = Relative safety was expressed as Selective index (TC50/IC50) at HSV-2 passage 1 in vero cells; format: functional; procedure, shortened: as §2
[39] = Relative safety was expressed as Selective index (TC50/IC50) at HSV-1 passage 1 in vero cells; format: functional; procedure, shortened: as §2
[40] = Relative safety was expressed as Selective index (TC50/IC50) at HSV-1 passage 10 in vero cells; format: functional; procedure, shortened: as §2
[41] = Relative safety was expressed as Selective index (TC50/IC50) at HSV-1 passage 2 in vero cells; format: functional; procedure, shortened: as §2
[42] = Relative safety was expressed as Selective index (TC50/IC50) at HSV-1 passage 3 in vero cells; format: functional; procedure, shortened: as §2
[43] = Relative safety was expressed as Selective index (TC50/IC50) at HSV-2 passage 2 in vero cells; format: functional; procedure, shortened: as §2
[44] = Relative safety was expressed as Selective index (TC50/IC50) at HSV-2 passage 3 in vero cells; format: functional; procedure, shortened: as §2
[45] = Relative safety was expressed as Selective index (TC50/IC50) at HSV-2 passage 4 in vero cells; format: functional; procedure, shortened: as §2
Vero [46] = experiment: Comparative Potency (IC50s) at HSV-1 passage 10 in vero cells; format: functional, cell-based, Chlorocebus sabaeus; procedure, shortened: as §1
[47] = Relative safety was expressed as Selective index (TC50/IC50) at HSV-1 passage 5 in vero cells; format: functional; procedure, shortened: as §2

SMILES: Nc1nc2c(ncn2COCCO)c(=O)[nH]1 [ACYCLOVIR]
- IC50 (Vero [1]): > 88.8 µM
- IC50 (Vero [2]): 138 µM
- IC50 (Vero [3]): 111 µM
- IC50 (Vero [4]): 131 µM
- IC50 (Vero [5]): 37.8 µM
- IC50 (Vero [6]): 190 µM
- IC50 (Vero [7]): 444 µM
- IC50 (Vero [8]): 379 µM
- IC50 (Vero [9]): 6.66 µM
- IC50 (Vero [10]): > 44.4 µM
- IC50 (Vero [11]): 62.8 µM
- IC50 (Vero [12]): > 88.8 µM
- Selectivity index [13]: 34
- Selectivity index [14]: 589
- Selectivity index [15]: 117
- Selectivity index [16]: 50
- Selectivity index [17]: 32
- Selectivity index [18]: 40
- Selectivity index [19]: 23
- Selectivity index [20]: 23
- Selectivity index [21]: 11
- Selectivity index [22]: 100
- Selectivity index [23]: 70
- Selectivity index [24]: 50
- Selectivity index [25]: 667
- Selectivity index [26]: 10

SMILES: COc1ccc(C[C@@H](C)[C@@H](C)Cc2ccc(OC)c(OC)c2)cc1OC [TERAMEPROCOL]
- Change (Mus musculus [27]): -2.8%
- Change (Mus musculus [28]): -2.66%
- Mortality [29]: 1
- Mortality [30]: 0
- Mortality [31]: 0
- Mortality [32]: 0
- IC50 (Vero [1]): 8.24 µM
- IC50 (Vero [2]): 5.97 µM
- IC50 (Vero [3]): 6.48 µM
- IC50 (Vero [4]): 6.98 µM
- IC50 (Vero [5]): 4.4 µM
- IC50 (Vero [6]): 6.98 µM
- IC50 (Vero [7]): 9.91 µM
- IC50 (Vero [8]): 8.82 µM
- IC50 (Vero [9]): 4.18 µM
- IC50 (Vero [10]): 11.1 µM
- IC50 (Vero [11]): 11.1 µM
- IC50 (Vero [12]): 11.1 µM
- Selectivity index [33]: 26.8
- Selectivity index [34]: 22.9
- Selectivity index [35]: 22.9
- Selectivity index [36]: 16.1
- Selectivity index [37]: 18.1
- Selectivity index [38]: 38.3
- Selectivity index [39]: 13.7
- Selectivity index [40]: 33.5
- Selectivity index [41]: 36.4
- Selectivity index [42]: 19.4
- Selectivity index [43]: 14.4
- Selectivity index [44]: 14.4
- Selectivity index [45]: 14.4
- IC50 (Vero [46]): 11.7 µM and 4.47 µM
- Selectivity index [47]: 24.7
